Test results published in ChEMBL document CHEMBL1147105, “In vitro and in vivo activities of PD 0305970 and PD 0326448, new bacterial gyrase/topoisomerase inhibitors with potent antibacterial activities versus multidrug-resistant gram-positive and fastidious organism groups” (2007).
Converted amounts (≈) assume the structure as drawn.

How the values were obtained:
Actinomyces sp. = experiment: Antibacterial activity against Actinomyces sp.; format: functional
Cutibacterium acnes = experiment: Antibacterial activity against Propionibacterium acnes; format: functional
Enterococcus faecium [1] = experiment: Antibacterial activity against VanB-resistant Enterococcus faecium; format: functional
In short: (§1)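 Broth microdilution MIC per CLSI guidelines, incubated at 35°C. Cation-adjusted Mueller-Hinton broth for nonfastidious organisms and staphylococci. Streptococci tested in the same broth with 3% lysed horse blood. Anaerobes tested in supplemented Brucella broth inside an anaerobe chamber (5% CO2, 5% H2, 90% N2), read after 48 h. Strains were mainly recent clinical isolates with confirmed identity.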

Haemophilus influenzae [2] = experiment: Antibacterial activity against beta-lactamase negative Haemophilus influenzae; format: functional
In short: (§2)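 Broth microdilution MIC following CLSI guidelines, in Haemophilus test medium at 35°C.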

Corynebacterium jeikeium = experiment: Antibacterial activity against Corynebacterium jeikeium; format: functional
In short: (§3)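 Broth microdilution MIC following CLSI guidelines, in cation-adjusted Mueller-Hinton broth containing 3% lysed horse blood, incubated at 35°C. Clinical isolates with identity confirmed. Reported as MIC range, MIC50 and MIC90.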

[3] = system: Fusobacterium necrophorum; experiment: Antibacterial activity against Fusobacterium necrophorum; format: functional
In short: (§4)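 Anaerobic broth microdilution MIC following CLSI guidelines, in supplemented Brucella broth. Run in an anaerobe chamber under 5% CO2, 5% H2 and 90% N2 at 35°C, and read after 48 h. Reported as MIC range, MIC50 and MIC90.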

[4] = system: Prevotella melaninogenica; experiment: Antibacterial activity against Prevotella melaninogenica; format: functional; in short: as §4
Staphylococcus aureus [5] = experiment: Antibacterial activity against oxacillin-susceptible Staphylococcus aureus; format: functional
In short: (§5)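 MIC by CLSI broth microdilution for nonfastidious organisms, in cation-adjusted Mueller-Hinton broth incubated at 35°C.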

Moraxella catarrhalis [6] = experiment: Antibacterial activity against beta-lactamase negative Moraxella catarrhalis; format: functional
Streptococcus sanguinis = experiment: Antibacterial activity against Streptococcus sanguis; format: functional
In short: (§6)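 Broth microdilution MIC following CLSI guidelines, in cation-adjusted Mueller-Hinton broth with 3% lysed horse blood. Plates incubated at 35°C. Clinical isolates and reference strains, with identity confirmed by standard microbiological methods.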

Streptococcus equinus = experiment: Antibacterial activity against Streptococcus bovis; format: functional; in short: as §6
[7] = system: Staphylococcus haemolyticus; experiment: Antibacterial activity against Staphylococcus haemolyticus; format: functional; in short: as §3
Serratia marcescens = experiment: Antibacterial activity against Serratia marcescens; format: functional
In short: (§7)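 Broth microdilution MIC following CLSI guidelines, in cation-adjusted Mueller-Hinton broth, incubated at 35°C. Recent clinical isolates and reference strains, with identity confirmed by automated and standard microbiological methods. Results reported as MIC range, MIC50 and MIC90.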

Streptococcus pneumoniae = experiment: Antibacterial activity against penicillin-intermediate resistant Streptococcus pneumoniae; format: functional; in short: as §1
Prevotella bivia = experiment: Antibacterial activity against Prevotella bivia; format: functional; in short: as §4
Salmonella typhimurium = experiment: Antibacterial activity against Salmonella enterica serovar Typhimurium; format: functional, Salmonella enterica subsp. enterica serovar Typhimurium; in short: as §7
Acinetobacter sp. = experiment: Antibacterial activity against Acinetobacter sp.; format: functional; in short: as §7
Fusobacterium nucleatum = experiment: Antibacterial activity against Fusobacterium nucleatum; format: functional; in short: as §4
Staphylococcus aureus [8] = experiment: Antibacterial activity against oxacillin and levofloxacin-resistant Staphylococcus aureus; format: functional; in short: as §1
Bacteroides ovatus = experiment: Antibacterial activity against Bacteroides ovatus; format: functional; in short: as §4
Proteus vulgaris = experiment: Antibacterial activity against Proteus vulgaris; format: functional; in short: as §7
Enterococcus faecium [9] = experiment: Antibacterial activity against Enterococcus faecium; format: functional; in short: as §1
Prevotella buccae = experiment: Antibacterial activity against Prevotella buccae; format: functional; settings: Segatella buccae; in short: as §4
Enterococcus gallinarum = experiment: Antibacterial activity against Enterococcus gallinarum; format: functional
Citrobacter koseri = experiment: Antibacterial activity against Citrobacter diversus; format: functional; in short: as §7
Anaerococcus prevotii = experiment: Antibacterial activity against Peptostreptococcus prevotii; format: functional; in short: as §4
Enterococcus faecalis [10] = experiment: Antibacterial activity against VanB-resistant Enterococcus faecalis; format: functional; in short: as §1
Citrobacter freundii = experiment: Antibacterial activity against Citrobacter freundii; format: functional; in short: as §7
Hoylesella oralis = experiment: Antibacterial activity against Prevotella oralis; format: functional; in short: as §4
Finegoldia magna = experiment: Antibacterial activity against Peptostreptococcus magnus; format: functional; in short: as §4
Clostridium perfringens = experiment: Antibacterial activity against Clostridium perfringens; format: functional; in short: as §1
Shigella flexneri = experiment: Antibacterial activity against Shigella flexneri; format: functional; in short: as §7
Enterococcus faecalis [11] = experiment: Antibacterial activity against Enterococcus faecalis; format: functional; in short: as §1
[12] = system: Enterococcus casseliflavus; experiment: Antibacterial activity against Enterococcus casseliflavus; format: functional
Enterococcus faecalis [13] = experiment: Antibacterial activity against beta-lactamase positive Enterococcus faecalis; format: functional; in short: as §5
Shigella dysenteriae = experiment: Antibacterial activity against Shigella dysenteriae; format: functional
Corynebacterium sp. = experiment: Antibacterial activity against Corynebacterium sp.; format: functional; in short: as §3
[14] = system: Staphylococcus epidermidis; experiment: Antibacterial activity against oxacillin-resistant Staphylococcus epidermidis; format: functional; in short: as §1
Escherichia coli = experiment: Antibacterial activity against Escherichia coli; format: functional; in short: as §7
Klebsiella oxytoca = experiment: Antibacterial activity against Klebsiella oxytoca; format: functional; in short: as §7
Moraxella catarrhalis [15] = experiment: Antibacterial activity against beta-lactamase positive Moraxella catarrhalis; format: functional
Haemophilus influenzae [16] = experiment: Antibacterial activity against beta-lactamase positive Haemophilus influenzae; format: functional; in short: as §2
Shigella sonnei = experiment: Antibacterial activity against Shigella sonnei; format: functional; in short: as §7
Neisseria gonorrhoeae = experiment: Antibacterial activity against Neisseria gonorrhoeae; format: functional
In short: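 MIC by broth microdilution in gonococcal broth, incubated at 35°C in 5% CO2. Reported as MIC range, MIC50 and MIC90.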

Salmonella enteritidis = experiment: Antibacterial activity against Salmonella enterica serovar Enteritidis; format: functional, Salmonella enterica subsp. enterica serovar Enteritidis; in short: as §7
Bacteroides fragilis = experiment: Antibacterial activity against Bacteroides fragilis; format: functional; in short: as §4
Staphylococcus aureus [17] = experiment: Antibacterial activity against vancomycin-intermediate Staphylococcus aureus; format: functional; in short: as §1
Streptococcus mitis = experiment: Antibacterial activity against Streptococcus mitis; format: functional; in short: as §6

C[C@H]1NCc2cc(-c3ccc4c(=O)c(C(=O)O)cn(C5CC5)c4c3OC(F)F)ccc21 [GARENOXACIN]
MIC (Actinomyces sp.): 0.125 µg/mL (≈ 0.293 µM)
MIC50 (Cutibacterium acnes): 1 µg/mL (≈ 2.35 µM)
MIC90 (Cutibacterium acnes): 2 µg/mL (≈ 4.69 µM)
MIC (Enterococcus faecium [1]): 4 µg/mL (≈ 9.38 µM)
MIC50 (Haemophilus influenzae [2]): 0.008 µg/mL (≈ 0.0188 µM)
MIC90 (Haemophilus influenzae [2]): 0.03 µg/mL (≈ 0.0704 µM)
MIC50 (Corynebacterium jeikeium): 0.25 µg/mL (≈ 0.586 µM)
MIC90 (Corynebacterium jeikeium): 0.25 µg/mL (≈ 0.586 µM)
MIC [3]: 0.125 µg/mL (≈ 0.293 µM)
MIC50 [4]: 0.25 µg/mL (≈ 0.586 µM)
MIC90 [4]: 1 µg/mL (≈ 2.35 µM)
MIC50 (Staphylococcus aureus [5]): 0.06 µg/mL (≈ 0.141 µM)
MIC90 (Staphylococcus aureus [5]): 0.06 µg/mL (≈ 0.141 µM)
MIC50 (Moraxella catarrhalis [6]): 0.03 µg/mL (≈ 0.0704 µM)
MIC90 (Moraxella catarrhalis [6]): 0.03 µg/mL (≈ 0.0704 µM)
MIC50 (Streptococcus sanguinis): 0.125 µg/mL (≈ 0.293 µM)
MIC90 (Streptococcus sanguinis): 0.25 µg/mL (≈ 0.586 µM)
MIC50 (Streptococcus equinus): 0.25 µg/mL (≈ 0.586 µM)
MIC90 (Streptococcus equinus): 0.25 µg/mL (≈ 0.586 µM)
MIC50 [7]: 0.06 µg/mL (≈ 0.141 µM)
MIC90 [7]: 4 µg/mL (≈ 9.38 µM)
MIC50 (Serratia marcescens): 1 µg/mL (≈ 2.35 µM)
MIC90 (Serratia marcescens): 8 µg/mL (≈ 18.8 µM)
MIC50 (Streptococcus pneumoniae): 0.25 µg/mL (≈ 0.586 µM)
MIC90 (Streptococcus pneumoniae): 0.25 µg/mL (≈ 0.586 µM)
MIC50 (Prevotella bivia): 0.25 µg/mL (≈ 0.586 µM)
MIC90 (Prevotella bivia): 1 µg/mL (≈ 2.35 µM)
MIC50 (Salmonella typhimurium): 0.03 µg/mL (≈ 0.0704 µM)
MIC90 (Salmonella typhimurium): 0.125 µg/mL (≈ 0.293 µM)
MIC50 (Acinetobacter sp.): 0.125 µg/mL (≈ 0.293 µM)
MIC90 (Acinetobacter sp.): 16 µg/mL (≈ 37.5 µM)
MIC (Fusobacterium nucleatum): 0.125 µg/mL (≈ 0.293 µM)
MIC50 (Staphylococcus aureus [8]): 2 µg/mL (≈ 4.69 µM)
MIC90 (Staphylococcus aureus [8]): 4 µg/mL (≈ 9.38 µM)
MIC50 (Bacteroides ovatus): 2 µg/mL (≈ 4.69 µM)
MIC90 (Bacteroides ovatus): 4 µg/mL (≈ 9.38 µM)
MIC (Proteus vulgaris): 0.25 µg/mL (≈ 0.586 µM)
MIC50 (Enterococcus faecium [9]): 8 µg/mL (≈ 18.8 µM)
MIC90 (Enterococcus faecium [9]): 32 µg/mL (≈ 75 µM)
MIC50 (Prevotella buccae): 0.25 µg/mL (≈ 0.586 µM)
MIC90 (Prevotella buccae): 1 µg/mL (≈ 2.35 µM)
MIC50 (Enterococcus gallinarum): 0.25 µg/mL (≈ 0.586 µM)
MIC90 (Enterococcus gallinarum): 0.2 µg/mL (≈ 0.469 µM)
MIC50 (Citrobacter koseri): 0.125 µg/mL (≈ 0.293 µM)
MIC90 (Citrobacter koseri): 0.25 µg/mL (≈ 0.586 µM)
MIC (Anaerococcus prevotii): 0.015 µg/mL (≈ 0.0352 µM)
MIC50 (Enterococcus faecalis [10]): 2 µg/mL (≈ 4.69 µM)
MIC90 (Enterococcus faecalis [10]): 8 µg/mL (≈ 18.8 µM)
MIC50 (Citrobacter freundii): 1 µg/mL (≈ 2.35 µM)
MIC90 (Citrobacter freundii): > 64 µg/mL
MIC50 (Hoylesella oralis): 0.25 µg/mL (≈ 0.586 µM)
MIC90 (Hoylesella oralis): 1 µg/mL (≈ 2.35 µM)
MIC (Finegoldia magna): 0.015 µg/mL (≈ 0.0352 µM)
MIC50 (Clostridium perfringens): 0.5 µg/mL (≈ 1.17 µM)
MIC90 (Clostridium perfringens): 1 µg/mL (≈ 2.35 µM)
MIC50 (Shigella flexneri): 0.03 µg/mL (≈ 0.0704 µM)
MIC90 (Shigella flexneri): 0.125 µg/mL (≈ 0.293 µM)
MIC50 (Enterococcus faecalis [11]): 2 µg/mL (≈ 4.69 µM)
MIC90 (Enterococcus faecalis [11]): 4 µg/mL (≈ 9.38 µM)
MIC50 [12]: 0.25 µg/mL (≈ 0.586 µM)
MIC90 [12]: 0.5 µg/mL (≈ 1.17 µM)
MIC (Enterococcus faecalis [13]): 0.125 µg/mL (≈ 0.293 µM)
MIC50 (Shigella dysenteriae): 0.03 µg/mL (≈ 0.0704 µM)
MIC90 (Shigella dysenteriae): 0.125 µg/mL (≈ 0.293 µM)
MIC50 (Corynebacterium sp.): 0.25 µg/mL (≈ 0.586 µM)
MIC90 (Corynebacterium sp.): 64 µg/mL (≈ 150 µM)
MIC50 [14]: 2 µg/mL (≈ 4.69 µM)
MIC90 [14]: 32 µg/mL (≈ 75 µM)
MIC50 (Escherichia coli): 0.06 µg/mL (≈ 0.141 µM)
MIC90 (Escherichia coli): 1 µg/mL (≈ 2.35 µM)
MIC50 (Klebsiella oxytoca): 0.125 µg/mL (≈ 0.293 µM)
MIC90 (Klebsiella oxytoca): 2 µg/mL (≈ 4.69 µM)
MIC50 (Moraxella catarrhalis [15]): 0.06 µg/mL (≈ 0.141 µM)
MIC90 (Moraxella catarrhalis [15]): 0.06 µg/mL (≈ 0.141 µM)
MIC50 (Haemophilus influenzae [16]): 0.015 µg/mL (≈ 0.0352 µM)
MIC90 (Haemophilus influenzae [16]): 0.03 µg/mL (≈ 0.0704 µM)
MIC50 (Shigella sonnei): 0.03 µg/mL (≈ 0.0704 µM)
MIC90 (Shigella sonnei): 0.125 µg/mL (≈ 0.293 µM)
MIC50 (Neisseria gonorrhoeae): 0.004 µg/mL (≈ 0.00938 µM)
MIC90 (Neisseria gonorrhoeae): 0.004 µg/mL (≈ 0.00938 µM)
MIC50 (Salmonella enteritidis): 0.03 µg/mL (≈ 0.0704 µM)
MIC90 (Salmonella enteritidis): 0.125 µg/mL (≈ 0.293 µM)
MIC50 (Bacteroides fragilis): 0.5 µg/mL (≈ 1.17 µM)
MIC90 (Bacteroides fragilis): 2 µg/mL (≈ 4.69 µM)
MIC (Staphylococcus aureus [17]): 1 µg/mL (≈ 2.35 µM)
MIC50 (Streptococcus mitis): 0.125 µg/mL (≈ 0.293 µM)
MIC90 (Streptococcus mitis): 0.25 µg/mL (≈ 0.586 µM)
